Published values from different studies.
Compare with care: the assays were run in different laboratories. pEC50: −log10 of the molar value. Converted amounts (≈) assume the structure as drawn.

| Structure (SMILES) | tested on | test | test system | conditions | measurement | result |
| --- | --- | --- | --- | --- | --- | --- |
| COc1c2ccoc2cc2oc(=O)ccc12 |  | tubulin polymerisation, inhibitor |  | 10 µM | inhibition | 22.5% |
| COC(=O)[C@]12CCC(C)(C)C[C@H]1C1=CC[C@@H]3[C@@]4(C)CC[C@@H]5O[C@H]([C@H](O)[C@@H](O)[C@H](O)[C@H](O)CO)OC[C@@]5(C)[C@@H]4CC[C@@]3(C)[C@]1(C)CC2 | Leishmania mexicana | parasite growth, resazurin |  | 50 µM, amastigote | inhibition | 100% |
| CC(=O)OC1c2c(ccc3ccc(=O)oc23)OC(C)(C)C1OC(=O)C(C)(O)C(C)O (stereo not drawn) |  | tubulin polymerisation, inhibitor |  | 10 µM | inhibition | 33.8% |
| CC1(C)CC[C@]2(NC(=O)N3CCC[C@H]3CO)CC[C@]3(C)C(=CC[C@@H]4[C@@]5(C)CC[C@@H]6OC(C)(C)OC[C@@]6(C)[C@@H]5CC[C@]43C)[C@@H]2C1 | Leishmania mexicana | parasite growth, resazurin |  | 50 µM, amastigote | inhibition | 95.8% |
| O=c1c(O)c(-c2ccc(O)cc2)oc2cc(O)cc(O)c12 |  | tubulin polymerisation, inhibitor |  | 10 µM | inhibition | 15% |
| O=C1NC(=S)N/C1=C\c1ccc(-c2ccc(N(c3ccccc3)c3ccccc3)cc2)c2ccccc12 | Staphylococcus epidermidis | microbial killing, broth dilution | ATCC12228 |  | MBC | > 1000 mg/L |
| CC1(C)CC[C@]2(NC(=O)N3CCCC3)CC[C@]3(C)C(=CC[C@@H]4[C@@]5(C)CC[C@H](O)[C@@](C)(CO)[C@@H]5CC[C@]43C)[C@@H]2C1 | Leishmania mexicana | parasite growth, resazurin |  | 50 µM, amastigote | inhibition | 99% |
| O=C(/C=C/c1ccc(O)c(O)c1)O[C@@H]1C[C@](O)(C(=O)O)C[C@@H](O)[C@H]1O |  | tubulin polymerisation, inhibitor |  | 10 µM | inhibition | 30.9% |
| O=C1NC(=S)N/C1=C\c1ccc(-c2ccc(N(c3ccccc3)c3ccccc3)cc2)cc1 | Staphylococcus epidermidis | microbial killing, broth dilution | ATCC12228 |  | MBC | > 1000 mg/L |
| O=C(Nc1ccc(Cl)c(Cl)c1)c1cc([N+](=O)[O-])c(F)cc1Cl | Leishmania mexicana | parasite growth | J774.A1 | intracellular, amastigote | pEC50 | 6.02 |
| CC1(C)CC[C@]2(C(=O)OCc3ccccc3[N+](=O)[O-])CC[C@]3(C)C(=CC[C@@H]4[C@@]5(C)CC[C@H](O)[C@@](C)(CO)[C@@H]5CC[C@]43C)[C@@H]2C1 | Leishmania mexicana | parasite growth, resazurin |  | 50 µM, amastigote | inhibition | 100% |
| C/C=C(/C)C(=O)O[C@@H]1[C@H](OC(C)=O)c2c(ccc3ccc(=O)oc23)OC1(C)C |  | tubulin polymerisation, inhibitor |  | 10 µM | inhibition | 24.8% |
| CC1(C)CC[C@]2(C(=O)OCN3C(=O)c4ccccc4C3=O)CC[C@]3(C)C(=CC[C@@H]4[C@@]5(C)CC[C@H](O)[C@@](C)(CO)[C@@H]5CC[C@]43C)[C@@H]2C1 | Leishmania mexicana | parasite growth, resazurin |  | 50 µM, amastigote | inhibition | 98.6% |
| O=C1NC(=S)S/C1=C\c1c2ccccc2c(-c2ccc(N(c3ccccc3)c3ccccc3)cc2)c2ccccc12 | Staphylococcus epidermidis | microbial growth, broth dilution | ATCC12228 |  | MIC | > 1000 mg/L |
| O=Cc1ccc(CO)o1 |  | tubulin polymerisation, inhibitor |  | 10 µM | inhibition | 13.4% |
| Cc1ccc(-c2nc3ccccc3s2)cc1NC(=O)c1cc([N+](=O)[O-])c(F)cc1F | Leishmania mexicana | parasite growth | J774.A1 | intracellular, amastigote | pEC50 | 6.19 |
| COC(=O)[C@]1(O)C[C@@H](O)[C@@H](O)[C@H](OC(=O)/C=C/c2ccc(O)c(O)c2)C1 |  | tubulin polymerisation, inhibitor |  | 10 µM | inhibition | 16.9% |
| Cc1cc(Cl)c(Cl)cc1NC(=O)c1cc([N+](=O)[O-])c(F)cc1F | Leishmania mexicana | parasite growth | J774.A1 | intracellular, amastigote | pEC50 | 6.47 |
| O=C1NC(=S)S/C1=C\c1ccc(-c2ccc(N(c3ccccc3)c3ccccc3)cc2)cc1 | Staphylococcus epidermidis | microbial killing, broth dilution | ATCC12228 |  | MBC | 250 mg/L (≈ 538 µM) |
| Cc1ccc(-c2nc3ccccc3s2)cc1NC(=O)c1cc([N+](=O)[O-])c(N(C)C)cc1Cl | Leishmania mexicana | parasite growth | J774.A1 | intracellular, amastigote | pEC50 | < 5.00 |
| CO[C@H]1O[C@H]([C@@H]2OC[C@@]3(C)[C@@H]4CC[C@]5(C)[C@H](CC=C6[C@@H]7CC(C)(C)CC[C@]7(C(=O)O)CC[C@]65C)[C@@]4(C)CC[C@@H]3O2)[C@@H](O)[C@H](O)[C@H]1O | Leishmania mexicana | parasite growth, resazurin |  | 50 µM, amastigote | inhibition | 96.6% |
| O=C(O)CN1C(=O)/C(=C/c2ccc(-c3ccc(N(c4ccccc4)c4ccccc4)cc3)cc2)SC1=S | Staphylococcus epidermidis | microbial killing, broth dilution | ATCC12228 |  | MBC | 7.8 mg/L (≈ 14.9 µM) |
| C[C@H](O)[C@H](O)[C@@H](O)[C@@H](O)[C@@H]1OC[C@@]2(C)[C@@H]3CC[C@]4(C)[C@H](CC=C5[C@@H]6CC(C)(C)CC[C@]6(C(=O)O)CC[C@]54C)[C@@]3(C)CC[C@@H]2O1 | Leishmania mexicana | parasite growth, resazurin |  | 50 µM, amastigote | inhibition | 100% |
| O=C1NC(=S)N/C1=C\c1c2ccccc2c(-c2ccc(N(c3ccccc3)c3ccccc3)cc2)c2ccccc12 | Staphylococcus epidermidis | microbial killing, broth dilution | ATCC12228 |  | MBC | > 1000 mg/L |
